From ChEMBL document CHEMBL4257503, “N-Acetyl-3-aminopyrazoles block the non-canonical NF-kB cascade by selectively inhibiting NIK” (Medchemcomm, 2018)
Values after ≈ are worked out from the molar mass of the structure shown. Active and inactive are the calls of the source. The calls are words filed in the database; no cut-off is given here.

Columns and labels:
[1] = target: Serine/threonine-protein kinase tousled-like 1 (Homo sapiens, UniProt Q9UKI8); test: Inhibition of TLK1 (unknown origin)
[2] = Cytotoxicity against human EJM cells assessed as cell viability at 25 uM after 6 hrs by CellTiter Glo luminescent assay relative to control; type: cell-based; settings: read-out: Activity
In short: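 Cells seeded at 5 x 10^3 per well and exposed for 6 h to the compound (10, 25, 50 or 100 µM) or to DMSO vehicle. Viability was read as intracellular ATP by CellTiter Glo luminescence.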

[3] = target: 3-phosphoinositide-dependent protein kinase 1 (Homo sapiens, UniProt O15530); test: Inhibition of PDK1 (unknown origin)
[4] = target: Tyrosine-protein kinase CSK (Homo sapiens, UniProt P41240); test: Inhibition of CSK (unknown origin)
[5] = target: Fibroblast growth factor receptor 1 (Homo sapiens, UniProt P11362); test: Inhibition of wild-type FGFR1 (unknown origin)
Chain of Fibroblast growth factor receptor 1 (P11362 whole entry, the tested form may be a part): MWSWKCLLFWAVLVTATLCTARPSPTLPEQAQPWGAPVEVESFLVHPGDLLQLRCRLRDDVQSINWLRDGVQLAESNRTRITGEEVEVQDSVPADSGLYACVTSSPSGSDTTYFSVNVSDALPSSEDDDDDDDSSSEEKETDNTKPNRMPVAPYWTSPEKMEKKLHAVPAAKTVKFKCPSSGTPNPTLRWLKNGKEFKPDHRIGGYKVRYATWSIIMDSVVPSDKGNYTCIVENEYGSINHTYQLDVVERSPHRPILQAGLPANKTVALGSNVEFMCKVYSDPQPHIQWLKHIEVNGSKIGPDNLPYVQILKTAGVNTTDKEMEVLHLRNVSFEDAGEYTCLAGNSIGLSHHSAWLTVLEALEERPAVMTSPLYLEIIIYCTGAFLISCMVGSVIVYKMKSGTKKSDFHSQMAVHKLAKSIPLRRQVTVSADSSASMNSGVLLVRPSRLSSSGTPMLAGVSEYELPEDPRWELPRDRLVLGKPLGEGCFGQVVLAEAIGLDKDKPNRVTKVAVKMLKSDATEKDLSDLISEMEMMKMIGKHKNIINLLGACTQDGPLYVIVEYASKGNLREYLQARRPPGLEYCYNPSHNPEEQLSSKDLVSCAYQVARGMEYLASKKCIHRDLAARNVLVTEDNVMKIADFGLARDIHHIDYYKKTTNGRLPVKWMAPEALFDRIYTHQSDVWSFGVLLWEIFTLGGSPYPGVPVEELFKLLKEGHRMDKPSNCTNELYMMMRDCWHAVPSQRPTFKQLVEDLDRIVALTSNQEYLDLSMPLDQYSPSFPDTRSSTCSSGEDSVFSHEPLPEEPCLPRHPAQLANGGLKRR

[6] = target: T1, Inhibitor of nuclear factor kappa-B kinase subunit beta (Homo sapiens, UniProt O14920); test: Inhibition of recombinant human full-length N-terminal GST-fused/His6-tagged IKKbeta (M1 to S756 residues) expressed in Sf9 insect cells using ERLLDDRHDSGLDSMKDEE peptide as substrate measured after 60 mins by ADP-Glo kinase assay
T1 sequence (O14920 whole entry): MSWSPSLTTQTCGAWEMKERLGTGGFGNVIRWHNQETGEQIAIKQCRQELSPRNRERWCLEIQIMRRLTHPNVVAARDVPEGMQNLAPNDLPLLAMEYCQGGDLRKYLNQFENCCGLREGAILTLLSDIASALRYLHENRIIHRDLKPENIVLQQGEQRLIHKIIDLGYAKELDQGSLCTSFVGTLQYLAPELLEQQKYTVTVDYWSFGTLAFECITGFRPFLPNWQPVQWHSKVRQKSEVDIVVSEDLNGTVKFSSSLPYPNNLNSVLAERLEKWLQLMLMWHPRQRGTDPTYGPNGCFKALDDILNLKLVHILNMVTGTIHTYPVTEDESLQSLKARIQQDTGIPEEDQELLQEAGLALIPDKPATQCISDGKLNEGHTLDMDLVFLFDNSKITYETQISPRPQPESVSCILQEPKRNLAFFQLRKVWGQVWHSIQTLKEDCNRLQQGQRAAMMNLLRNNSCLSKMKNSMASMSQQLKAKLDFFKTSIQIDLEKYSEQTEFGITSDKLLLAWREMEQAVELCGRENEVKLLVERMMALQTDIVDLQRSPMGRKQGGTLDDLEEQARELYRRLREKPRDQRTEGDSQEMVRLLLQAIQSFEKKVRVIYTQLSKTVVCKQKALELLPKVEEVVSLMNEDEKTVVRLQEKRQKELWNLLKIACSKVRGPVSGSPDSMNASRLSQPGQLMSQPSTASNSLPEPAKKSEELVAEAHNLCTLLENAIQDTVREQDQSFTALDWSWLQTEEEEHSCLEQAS

[7] = Stability in human liver microsomes at 1 uM in presence of NADPH cofactor; type: ADME, microsome; settings: read-out: Stability
[8] = species: Mus musculus; test: Inhibition of mouse NIK kinase domain V480L mutant
[9] = target: Calcium/calmodulin-dependent protein kinase kinase 1 (Homo sapiens, UniProt Q8N5S9); test: Inhibition of CAMKK1 (unknown origin)
Chain of Calcium/calmodulin-dependent protein kinase kinase 1 (Q8N5S9 whole entry): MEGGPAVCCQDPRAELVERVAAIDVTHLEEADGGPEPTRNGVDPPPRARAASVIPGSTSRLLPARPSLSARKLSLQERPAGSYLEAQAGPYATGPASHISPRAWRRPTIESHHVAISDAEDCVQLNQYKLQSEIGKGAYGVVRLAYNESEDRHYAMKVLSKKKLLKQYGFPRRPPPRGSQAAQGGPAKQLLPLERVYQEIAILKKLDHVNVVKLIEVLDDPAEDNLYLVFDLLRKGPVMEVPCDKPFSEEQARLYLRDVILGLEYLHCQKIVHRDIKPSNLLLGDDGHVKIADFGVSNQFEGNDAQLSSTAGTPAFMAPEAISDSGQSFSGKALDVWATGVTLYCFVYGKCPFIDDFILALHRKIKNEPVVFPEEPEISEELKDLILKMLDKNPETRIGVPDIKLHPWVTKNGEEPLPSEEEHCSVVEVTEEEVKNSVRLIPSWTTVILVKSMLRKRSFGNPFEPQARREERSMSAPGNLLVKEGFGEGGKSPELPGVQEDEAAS

[10] = Kinetic solubility in phosphate buffered saline at pH 7.4 measured after 60 mins; type: physicochemical; settings: read-out: Kinetic_solubility
[11] = target: Mitogen-activated protein kinase 14 (Homo sapiens, UniProt Q16539); test: Inhibition of p38-alpha (unknown origin)
[12] = target: Mitogen-activated protein kinase kinase kinase 14 (Homo sapiens, UniProt Q99558); test: Inhibition of NIK-induced NFkappaB activation in human EJM cells at 25 uM after 6 hrs by dual luciferase reporter gene assay relative to control; type: cell-based
In short: (§1)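 Cells were nucleofected with the pGL4.32 NF-κB-RE firefly luciferase and pGL4.74 TK-Renilla plasmids (3 µg, 10:1 ratio) and cultured for 24 h at 37 °C. Compound (10, 25, 50 or 100 µM) was then added for 6 h. Firefly luminescence was normalised to Renilla from the same sample and expressed as % of vehicle control. Means ± SD of three independent experiments.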

[13] = tested on: Mitogen-activated protein kinase kinase kinase 14 (Homo sapiens), Q99558 [S549D]; test: Inhibition of human NIK kinase domain S549D mutant
[14] = target: Tyrosine-protein kinase JAK1 (Homo sapiens, UniProt P23458); test: Inhibition of JAK1 (unknown origin)
[15] = tested on: MDA-MB-231; test: Inhibition of NFkappaB activation in human MDA-MB-231 cells at 100 uM after 6 hrs by dual luciferase reporter gene assay relative to control; type: cell-based; in short: as §1
[16] = target: Serine/threonine-protein kinase PAK 1 (Homo sapiens, UniProt Q13153); test: Inhibition of PAK1 (unknown origin)
[17] = target: Receptor-type tyrosine-protein kinase FLT3 (Homo sapiens, UniProt P36888); test: Inhibition of wild-type FLT3 (unknown origin)
[18] = target: Dual specificity tyrosine-phosphorylation-regulated kinase 1A (Homo sapiens, UniProt Q13627); test: Inhibition of DYRK1A (unknown origin)
[19] = target: Mitogen-activated protein kinase kinase kinase 11 (Homo sapiens, UniProt Q16584); test: Inhibition of MAP3K11 (unknown origin)
Chain of Mitogen-activated protein kinase kinase kinase 11 (Q16584 whole entry, canonical isoform): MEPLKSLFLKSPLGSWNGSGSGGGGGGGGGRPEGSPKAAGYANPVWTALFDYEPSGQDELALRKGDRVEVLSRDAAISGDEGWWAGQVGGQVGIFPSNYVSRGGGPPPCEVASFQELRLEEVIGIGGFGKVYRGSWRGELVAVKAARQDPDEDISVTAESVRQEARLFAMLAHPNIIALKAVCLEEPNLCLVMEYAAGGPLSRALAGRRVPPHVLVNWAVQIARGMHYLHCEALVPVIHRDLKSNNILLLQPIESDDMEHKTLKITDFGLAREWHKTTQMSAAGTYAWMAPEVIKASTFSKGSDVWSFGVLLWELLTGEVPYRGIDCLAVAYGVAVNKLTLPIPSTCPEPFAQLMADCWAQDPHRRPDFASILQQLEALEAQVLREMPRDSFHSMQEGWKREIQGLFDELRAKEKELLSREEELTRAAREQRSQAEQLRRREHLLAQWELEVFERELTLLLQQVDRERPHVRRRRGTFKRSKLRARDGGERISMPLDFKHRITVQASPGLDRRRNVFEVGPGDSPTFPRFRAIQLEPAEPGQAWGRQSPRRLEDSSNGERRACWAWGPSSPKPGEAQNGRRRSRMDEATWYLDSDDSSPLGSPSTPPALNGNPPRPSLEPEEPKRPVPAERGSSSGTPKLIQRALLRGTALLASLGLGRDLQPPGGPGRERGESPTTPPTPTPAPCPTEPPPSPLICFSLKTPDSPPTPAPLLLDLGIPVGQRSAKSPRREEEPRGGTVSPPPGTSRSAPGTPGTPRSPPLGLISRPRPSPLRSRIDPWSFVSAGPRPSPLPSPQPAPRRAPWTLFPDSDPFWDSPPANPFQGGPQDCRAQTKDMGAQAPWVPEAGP

[20] = target: Casein kinase I isoform alpha (Homo sapiens, UniProt P48729); test: Inhibition of CK1-alpha1 (unknown origin)
Chain of Casein kinase I isoform alpha (P48729 whole entry, canonical isoform): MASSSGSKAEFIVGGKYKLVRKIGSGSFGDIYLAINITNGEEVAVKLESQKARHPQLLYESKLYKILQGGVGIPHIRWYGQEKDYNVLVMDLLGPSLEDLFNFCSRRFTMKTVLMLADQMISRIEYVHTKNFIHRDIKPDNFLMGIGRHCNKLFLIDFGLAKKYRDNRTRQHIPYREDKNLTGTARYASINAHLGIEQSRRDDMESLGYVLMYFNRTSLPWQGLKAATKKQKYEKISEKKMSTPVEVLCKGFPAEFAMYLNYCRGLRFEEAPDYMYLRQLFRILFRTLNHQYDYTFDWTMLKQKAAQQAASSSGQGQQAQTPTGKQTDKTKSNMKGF

[21] = target: Interleukin-1 receptor-associated kinase 4 (Homo sapiens, UniProt Q9NWZ3); test: Inhibition of untagged IRAK4 (unknown origin)
Chain of Interleukin-1 receptor-associated kinase 4 (Q9NWZ3 whole entry): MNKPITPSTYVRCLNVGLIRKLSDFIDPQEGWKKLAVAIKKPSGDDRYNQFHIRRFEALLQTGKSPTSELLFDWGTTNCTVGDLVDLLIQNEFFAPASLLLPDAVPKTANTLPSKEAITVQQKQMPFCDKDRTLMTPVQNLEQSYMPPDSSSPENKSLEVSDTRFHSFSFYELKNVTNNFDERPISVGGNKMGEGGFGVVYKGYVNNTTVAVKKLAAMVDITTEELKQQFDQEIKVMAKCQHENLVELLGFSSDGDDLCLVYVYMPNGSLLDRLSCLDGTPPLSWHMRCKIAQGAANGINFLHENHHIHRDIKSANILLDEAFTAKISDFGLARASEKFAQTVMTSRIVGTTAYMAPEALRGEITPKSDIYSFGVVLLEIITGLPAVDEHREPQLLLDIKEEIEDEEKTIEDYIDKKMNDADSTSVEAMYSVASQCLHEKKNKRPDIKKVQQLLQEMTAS

[22] = target: Cyclin-dependent kinase 1/cyclin B1 (Homo sapiens, UniProt P06493); test: Inhibition of CDK1/Cyclin B1 (unknown origin); type: protein-complex assay
Chain of Cyclin-dependent kinase 1/cyclin B1 (P06493 whole entry): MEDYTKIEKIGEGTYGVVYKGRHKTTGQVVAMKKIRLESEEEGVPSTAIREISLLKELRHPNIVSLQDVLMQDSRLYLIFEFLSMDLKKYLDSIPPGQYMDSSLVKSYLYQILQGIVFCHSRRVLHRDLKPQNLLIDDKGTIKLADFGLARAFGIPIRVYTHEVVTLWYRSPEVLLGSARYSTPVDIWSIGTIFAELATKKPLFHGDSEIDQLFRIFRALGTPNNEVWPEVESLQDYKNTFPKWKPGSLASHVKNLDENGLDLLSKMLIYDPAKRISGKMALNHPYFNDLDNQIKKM
Chain of Cyclin-dependent kinase 1/cyclin B1 (P14635 whole entry, further chain): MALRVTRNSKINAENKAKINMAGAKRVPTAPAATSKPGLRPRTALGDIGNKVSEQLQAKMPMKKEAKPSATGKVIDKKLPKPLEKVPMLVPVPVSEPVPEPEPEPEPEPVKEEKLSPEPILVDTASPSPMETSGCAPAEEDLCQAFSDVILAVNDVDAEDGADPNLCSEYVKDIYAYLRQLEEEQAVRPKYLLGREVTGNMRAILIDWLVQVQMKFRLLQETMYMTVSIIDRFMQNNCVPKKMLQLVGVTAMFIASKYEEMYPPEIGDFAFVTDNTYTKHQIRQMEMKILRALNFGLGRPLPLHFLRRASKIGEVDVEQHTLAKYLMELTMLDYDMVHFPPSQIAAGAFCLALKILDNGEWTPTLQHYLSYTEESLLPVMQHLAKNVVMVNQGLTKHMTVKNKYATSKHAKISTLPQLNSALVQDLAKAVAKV

[23] = species: Homo sapiens; test: Inhibition of NFkappaB activation in human SKBR3 cells at 100 uM after 6 hrs by dual luciferase reporter gene assay relative to control; type: cell-based; in short: as §1
[24] = target: Hepatocyte growth factor receptor (Homo sapiens, UniProt P08581); test: Inhibition of wild-type MET (unknown origin)
[25] = target: Serine/threonine-protein kinase mTOR (Homo sapiens, UniProt P42345); test: Inhibition of mTOR (unknown origin)
[26] = target: Serine/threonine-protein kinase Nek6 (Homo sapiens, UniProt Q9HC98); test: Inhibition of NEK6 (unknown origin)
[27] = target: Dual specificity protein kinase CLK1 (Homo sapiens, UniProt P49759); test: Inhibition of CLK1 (unknown origin)
Chain of Dual specificity protein kinase CLK1 (P49759 whole entry, the tested form may be a part): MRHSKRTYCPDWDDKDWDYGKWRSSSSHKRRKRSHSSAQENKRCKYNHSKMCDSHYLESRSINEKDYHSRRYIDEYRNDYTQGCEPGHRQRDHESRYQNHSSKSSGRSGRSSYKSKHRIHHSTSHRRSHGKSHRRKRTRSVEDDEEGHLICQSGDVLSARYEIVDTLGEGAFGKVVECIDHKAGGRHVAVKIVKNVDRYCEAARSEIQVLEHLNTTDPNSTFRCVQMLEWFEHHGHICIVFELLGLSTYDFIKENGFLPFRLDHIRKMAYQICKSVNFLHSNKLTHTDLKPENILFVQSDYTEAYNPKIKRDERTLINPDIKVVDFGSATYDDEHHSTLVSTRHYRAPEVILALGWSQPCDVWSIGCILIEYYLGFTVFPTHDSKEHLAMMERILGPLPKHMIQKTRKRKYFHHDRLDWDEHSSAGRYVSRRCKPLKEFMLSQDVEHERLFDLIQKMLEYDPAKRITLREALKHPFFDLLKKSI

[28] = target: 5'-AMP-activated protein kinase catalytic subunit alpha-1 (Homo sapiens, UniProt Q13131); test: Inhibition of AMPK alpha1 (unknown origin) (1 to 550 residues)
[29] = target: SRSF protein kinase 2 (Homo sapiens, UniProt P78362); test: Inhibition of SRPK2 (unknown origin)
[30] = Octanol/phosphate buffered saline partition coefficient, log D of the compound at pH 7.4; type: physicochemical
[31] = target: Serine/threonine-protein kinase 4 (Homo sapiens, UniProt Q13043); test: Inhibition of MST1 (unknown origin)

Chain of Serine/threonine-protein kinase tousled-like 1 (Q9UKI8 whole entry): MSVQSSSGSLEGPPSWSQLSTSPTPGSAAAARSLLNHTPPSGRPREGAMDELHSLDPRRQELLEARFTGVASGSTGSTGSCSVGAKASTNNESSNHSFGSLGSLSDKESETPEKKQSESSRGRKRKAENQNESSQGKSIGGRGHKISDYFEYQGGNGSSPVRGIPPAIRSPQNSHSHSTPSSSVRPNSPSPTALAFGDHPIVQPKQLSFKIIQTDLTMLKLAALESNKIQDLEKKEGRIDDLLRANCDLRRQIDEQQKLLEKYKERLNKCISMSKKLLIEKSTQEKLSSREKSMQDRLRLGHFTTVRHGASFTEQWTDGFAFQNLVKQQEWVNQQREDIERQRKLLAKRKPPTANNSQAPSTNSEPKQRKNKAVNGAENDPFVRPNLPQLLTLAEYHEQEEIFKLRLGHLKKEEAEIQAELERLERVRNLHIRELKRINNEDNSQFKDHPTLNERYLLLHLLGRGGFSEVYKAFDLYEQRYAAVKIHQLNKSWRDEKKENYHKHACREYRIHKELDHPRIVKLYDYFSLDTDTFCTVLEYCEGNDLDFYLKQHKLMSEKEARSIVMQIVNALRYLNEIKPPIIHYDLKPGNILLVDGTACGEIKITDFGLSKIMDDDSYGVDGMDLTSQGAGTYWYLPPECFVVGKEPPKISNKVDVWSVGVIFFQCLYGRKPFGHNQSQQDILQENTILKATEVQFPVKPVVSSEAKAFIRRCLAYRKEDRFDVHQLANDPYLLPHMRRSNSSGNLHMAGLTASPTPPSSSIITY

IC50 [1]: > 100 µM | IC50 [3]: > 100 µM | IC50 [4]: > 100 µM | IC50 [5]: > 100 µM | IC50 [6]: > 100 µM | remaining at 1 µM [7]: 1% | inhibition [8]: inactive | IC50 [9]: > 100 µM | solubility kinetic at 1 h [10]: 12 µM (≈ 3.41 µg/mL) | IC50 [11]: > 100 µM | inhibition [12]: 83.4% | inhibition [13]: inactive | IC50 [14]: > 100 µM | IC50 [16]: > 100 µM | IC50 [17]: > 100 µM | IC50 [18]: > 100 µM | IC50 [19]: > 100 µM | IC50 [20]: > 100 µM | IC50 [21]: > 100 µM | IC50 [22]: > 100 µM | IC50 [24]: > 100 µM | IC50 [25]: > 100 µM | IC50 [26]: > 100 µM | IC50 [27]: > 100 µM | IC50 [28]: > 100 µM | IC50 [29]: > 100 µM | logD [30]: 4.09 | IC50 [31]: > 100 µM
Compound: CC(=O)n1nc(C)c(-c2ccc(Cl)c(Cl)c2)c1N
viability at 6 h, 25 µM [2]: ≥ 80% | inhibition [15]: -0.77% | inhibition [23]: 3.9%
